Two compounds from ChEMBL document CHEMBL4049439, “Synthesis and Characterization of Tetrahydropyran-Based Bacterial Topoisomerase Inhibitors with Antibacterial Activity against Gram-Negative Bacteria” (J Med Chem, 2017) can be followed below.

In general, MIC refers to the smallest concentration in the dilution series that meets the test's criterion for growth inhibition. The solubility is the dissolved amount per volume that the medium holds. Lower therefore signals little dissolved substance. One may read the IC50 as the concentration at which inhibition is half-maximal. Lower therefore signals greater potency in that assay. A word on the fraction unbound: it is the share of the substance not bound to proteins or other matrix. What is called clearance is the rate of elimination divided by the concentration. A higher clearance goes with efficient removal. What is called CL/F is clearance divided by bioavailability, as obtained after extravascular dosing.

Molecules are shown by their SMILES. Values after ≈ are worked out from the molar mass of the structure shown. Active and inactive are the calls of the source. Some results are limits rather than exact numbers.

For data set [1], the system named is Escherichia coli. Put plainly: Ratio of MIC for wild-type Escherichia coli MG1655 to MIC for Escherichia coli MG1655 harboring tolC deletion mutant. It counts as functional, K-12 substr. MG1655. In a few lines:
(§1)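 Fold change in MIC for each MG1655 derivative (ΔacrAB, ΔrfaC, ΔtolC) relative to the MIC measured on wild-type E. coli MG1655, with both MICs in μg/mL.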

Data set [2] has as its system Enterococcus faecalis. Put plainly: Antibacterial activity against Enterococcus faecalis by CLSI broth microdilution method. It counts as functional. For orientation: Broth dilution looks for growth in wells or tubes with falling amounts of substance.
For data set [3], the system named is Cavia porcellus. Put plainly: Cardiotoxicity in Dunkin-Hartley guinea pig assessed as free plasma concentration causing effect on PR interval administered as iv at 3 mg/kg for first 20 mins of infusion followed by 10 mg/kg for second 20 mins of infusion followed by 30 mg/kg for third 20 mins of infusion by LC-MS/MS analysis. It counts as toxicity, organism-based. Particulars: in vivo. In a few lines:
(§2)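 Anesthetized guinea pigs received 3, 10 and 30 mg/kg iv over three consecutive 20 min periods. MAP, HR and ECG intervals (PR, QRS, RR, QT) recorded continuously. Blood drawn at the end of each period for drug levels. Value is the lowest plasma concentration differing from vehicle-treated animals. Free level uses unbound fraction from rapid equilibrium dialysis of guinea pig plasma.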

For data set [4], the system named is Escherichia coli. Put plainly: Antibacterial activity against Escherichia coli MG1655 harboring rfac deletion mutant by CLSI broth microdilution method. It counts as functional. The note with it: K-12 substr. MG1655. The method in brief: (§3)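 MIC (μg/mL) measured against engineered derivatives of E. coli MG1655. ΔrfaC has truncated LPS (raised permeability). ΔtolC lacks the outer-membrane TolC efflux component. ΔacrAB lacks the AcrAB efflux system of the cytoplasmic membrane.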

Data set [5] is described as follows: Solubility of the compound at pH 1 to 9. It counts as physicochemical. The note with it: buffer.
Data set [6] deals with Mus musculus. Put plainly: Dose normalized unbound AUC in NMRI mouse at 10 mg/kg, iv by LC-MS/MS analysis. It counts as ADME, organism-based. Particulars: in vivo. In a few lines: (§4)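 Mice dosed iv at 10 mg/kg or sc at 120 mg/kg. AUC normalized to dose (μg·h/(mL·dose)). Unbound AUC derived using fraction unbound. Clearance, Vdss and terminal half-life also derived.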
In data set [7] the test system is Escherichia coli. Put plainly: Antibacterial activity against Escherichia coli MG1655 harboring AcrAB deletion mutant by CLSI broth microdilution method. It counts as functional. The note with it: K-12 substr. MG1655. In a few lines: as §3
Data set [8] can be described thus: Ratio of AUC in NMRI mouse to MIC for methicillin-sensitive Staphylococcus aureus A-1178 infected in cyclophosphamide-induced neutropenic NMRI mouse model at 40 mg/kg/day.
Data set [9] relates to Escherichia coli. Put plainly: Antibacterial activity against wild-type Escherichia coli MG1655 by CLSI broth microdilution method. Particulars: K-12 substr. MG1655. It counts as functional. In a few lines: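 MIC (μg/mL) determined on wild-type E. coli MG1655, the parent of isogenic strains with truncated LPS or deleted TolC or AcrAB efflux.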
Data set [10] can be described thus: Cardiotoxicity against human induced pluripotent stem cell-derived cardiomyocytes assessed as total drug concentration causing effect on spontaneous rhythm after 5 to 60 mins by Fluo-4 dye based fluorescence assay. It counts as toxicity. Particulars: cardiac muscle cell. In a few lines: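 Spontaneous beating rhythm of human iPSC-derived cardiomyocytes monitored. Reported value is the lowest active concentration, free or total. Free/total conversion corrected for 20% serum in the test solution.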

Data set [11] in a line: Inhibition of wild-type Pseudomonas aeruginosa DNA topoisomerase-4 mediated supercoiled pBR322 DNA relaxation by ethidium bromide based agarose gel electrophoresis.
Data set [12] has as its system Escherichia coli. Put plainly: Ratio of MIC for wild-type Escherichia coli MG1655 to MIC for Escherichia coli MG1655 harboring rfac deletion mutant. It counts as functional, K-12 substr. MG1655. In a few lines:
as §1

A short description of data set [13]: Fraction unbound in NMRI mouse at 10 mg/kg, iv by rapid equilibrium dialysis. It counts as ADME, organism-based. Particulars: plasma. The method in brief:
as §4
(In general: Equilibrium dialysis compares concentrations on both sides of a semipermeable membrane.)

Data set [14] can be described thus: Volume of distribution at steady state in NMRI mouse at 10 mg/kg, iv by LC-MS/MS analysis. It counts as ADME, organism-based. The note with it: in vivo, read-out: Vdss. In a few lines:
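Mice received a single dose of 10 mg/kg intravenously, or 120 mg/kg subcutaneously for one compound. Clearance, Vdss, half-life, unbound fraction and dose-normalized AUC were derived from plasma exposure.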

Data set [15] has as its system Escherichia coli. Put plainly: Ratio of MIC for wild-type Escherichia coli MG1655 to MIC for Escherichia coli MG1655 harboring AcrAB deletion mutant. It counts as functional, K-12 substr. MG1655. The method in brief:
as §1

The subject of data set [16] is Cavia porcellus. Put plainly: Cardiotoxicity in Dunkin-Hartley guinea pig assessed as free plasma concentration causing effect on heart rate administered as iv at 3 mg/kg for first 20 mins of infusion followed by 10 mg/kg for second 20 mins of infusion followed by 30 mg/kg for third 20 mins of infusion by LC-MS/MS analysis. It counts as toxicity, organism-based. Particulars: in vivo. In a few lines:
as §2

In data set [17] the test system is Streptococcus agalactiae. Put plainly: Antibacterial activity against Streptococcus agalactiae by CLSI broth microdilution method. It counts as functional.
The subject of data set [18] is Staphylococcus aureus. Put plainly: Antibacterial activity against methicillin-sensitive Staphylococcus aureus A-1178 infected in cyclophosphamide-induced neutropenic NMRI mouse model assessed as log reduction in colony forming units in thighs at 40 mg/kg, sc treated 2 hrs post infection measured 22 hrs post dose. It counts as functional. In a few lines: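 Neutropenic mouse thigh model infected with a methicillin-sensitive S. aureus strain, subcutaneous dosing. Thigh CFU measured 24 h post-infection (22 h post-treatment). Net log reduction given against CFU at treatment start.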

Data set [19] can be described thus: Terminal half-life in NMRI mouse at 10 mg/kg, iv by LC-MS/MS analysis. The note with it: in vivo, read-out: beta t1/2 (converted). It counts as ADME, organism-based. In a few lines: as §4
Data set [20] relates to Escherichia coli. Put plainly: Antibacterial activity against Escherichia coli MG1655 harboring tolC deletion mutant by CLSI broth microdilution method. The note with it: K-12 substr. MG1655. It counts as functional. The method in brief: as §3
Data set [21] concerns Mus musculus. Put plainly: Dose normalized unbound AUC in NMRI mouse at 120 mg/kg, sc by LC-MS/MS analysis. The note with it: in vivo. It counts as ADME, organism-based. In a few lines:
as §4

For data set [22], the system named is Escherichia coli. Put plainly: Antibacterial activity against Escherichia coli ATCC 25922 infected in cyclophosphamide-induced neutropenic NMRI mouse model assessed as log reduction in colony forming units in thighs at 360 mg/kg, sc treated 2 hrs post infection measured 5.5 hrs post dose. It counts as functional. The method in brief:
(§5)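 Neutropenic murine thigh infection with an E. coli strain, compound given subcutaneously. Thigh CFU counted 7.5 h post-infection (5.5 h post-treatment). Net change expressed relative to CFU at treatment start.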

The nature of data set [23]: Clearance in dog at 1 mg/kg, iv by LC-MS/MS analysis. It counts as ADME, organism-based, Canis lupus familiaris. Particulars: in vivo. The method in brief:
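Dogs given 1 mg/kg iv. Clearance (mL/min/kg) and half-life (h) derived from plasma profiles.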

Data set [24] has as its system Escherichia coli. Put plainly: Antibacterial activity against Escherichia coli ATCC 25922 infected in cyclophosphamide-induced neutropenic NMRI mouse model assessed as reduction in colony forming units in thighs at 120 mg/kg, sc treated 2 hrs post infection measured 5.5 hrs post dose. It counts as functional, organism-based. In a few lines: as §5
Data set [25] has as its system Mus musculus. Put plainly: Dose normalized AUC in NMRI mouse at 120 mg/kg, sc by LC-MS/MS analysis. It counts as ADME, organism-based. The note with it: in vivo. The method in brief:
as §4

In data set [26] the test system is Escherichia coli. Put plainly: Antibacterial activity against Escherichia coli ATCC 25922 by CLSI broth microdilution method. It counts as functional.
Data set [27] in a line: Fraction unbound in NMRI mouse plasma at 120 mg/kg, sc by rapid equilibrium dialysis. It counts as ADME, organism-based. The method in brief: as §4
Data set [28] in a line: Terminal half-life in NMRI mouse at 120 mg/kg, sc by LC-MS/MS analysis. It counts as ADME, organism-based. The note with it: in vivo, read-out: beta t1/2 (converted). The method in brief:
as §4

Data set [29] can be described thus: Apparent clearance in NMRI mouse at 120 mg/kg, sc by LC-MS/MS analysis. It counts as ADME, organism-based. Particulars: in vivo. The method in brief:
as §4

Regarding `COc1ccc2ncc(F)c(C[C@H](N)[C@@H]3CC[C@@H](NCc4ccc5c(n4)NC(=O)CO5)CO3)c2n1`, the Ratio in data set [1] is 8; in data set [12], 2; in data set [15], 8. In addition, the MIC is 0.25 µg/mL (≈ 0.518 µM) in data set [2]; 0.031 µg/mL (≈ 0.0642 µM) in data set [4]; 0.008 µg/mL (≈ 0.0166 µM) in [7]; 0.063 µg/mL (≈ 0.131 µM) in data set [9]; 2 µg/mL (≈ 4.14 µM) in data set [17]; 0.008 µg/mL (≈ 0.0166 µM) in [20]. The “Cp(f)” value in data set [3] came out at 1800 nM; in data set [16], 530 nM. Moreover, the solubility in data set [5] is more than 100 µg/mL. The compound also showed a fAUC/dose in [6] of 35.4 µg·h/mL. For the same compound, the RatioAUC/MIC in data set [8] amounted to 23.5. In addition, the Drug uptake in data set [10] amounted to 0.5 µM. Inhibition in data set [11] was half-maximal at 30 nM (IC50). For the same compound, the fraction unbound in data set [13] came out at 0.15. In data set [14], the Vd came to 12.3 L/kg. For the same compound, in [18], the Activity is given as more than 2.5 log10CFU. In [19], the half-life was 5.6 h.

On to `COc1ccc2ccc(=O)n(C[C@H](N)[C@@H]3CC[C@@H](NCc4ccc5c(n4)NC(=O)CO5)CO3)c2n1`, for which the minimal inhibitory concentration (MIC) in data set [2] was 1 µg/mL (≈ 2.08 µM); in [17] it was 4 µg/mL (≈ 8.32 µM); in data set [26], 0.25 µg/mL (≈ 0.52 µM). Moreover, the “Cp(f)” value was 2700 nM in data set [3] and 11000 nM in [16]. In data set [21], this compound came in with a fAUC/dose of 68.6 µg·h/mL. Moreover, the Activity in data set [22] is recorded as 2 log10CFU. This compound returned a clearance in [23] of 45 mL/min/kg. In [10], the Drug uptake lay in the range of 0.31 to 0.93 µM. Also, it took 30 nM to reach half-maximal inhibition in data set [11] (IC50). Moreover, the result in data set [24] was inactive. The compound further had an AUC/dose in [25] of 186 µg·h/mL. This compound also showed an unbound share (fraction unbound) in [27] of 0.369. The half-life in data set [28] is 5.2 h. Further, the apparent clearance (CL/F) in [29] was found to be 86 mL/min/kg.
